Measured values: ChEMBL document CHEMBL1135613, “Soluble tetraarylporphyrin-platinum conjugates as cytotoxic and phototoxic antitumor agents” (J Med Chem, 2002)

Tests used:
Type in all cases: cell-based
Settings in all cases: human
TCC-SUP [1] = assay: Cytotoxicity of compound in dark was determined at 1 uM in TCC-SUP transitional bladder cancer cells; No statistically significant cytotoxicity
TCC-SUP [2] = assay: Cytotoxicity of compound in light was determined at 1 uM in TCC-SUP transitional bladder cancer cells; Marked light-induced toxicity
TCC-SUP [3] = assay: Cytotoxicity of compound was determined from treated to that of control TCC-SUP cells
How it was run: (§1)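 Kinetic (multiple-point) chemosensitivity assay: TCC-SUP cells (passage 56) seeded in microplates, drug added after 48 h at 1, 5 and 10 µM from 10 mM stocks, 0.1% (v/v) final solvent. Medium left unchanged; growth followed by absorbance at 578 nm up to 144 h. T/C corr. = (T−C0)/(C−C0)×100; cytocidal effect = (C0−T)/C0×100 when T<C0.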

TCC-SUP [4] = assay: Cytotoxicity of compound in dark was determined at 10 uM in TCC-SUP transitional bladder cancer cells; No statistically significant cytotoxicity
TCC-SUP [5] = assay: Photoxicity of compound in light was determined at 1 uM in TCC-SUP transitional bladder cancer cells; Marked light-induced toxicity
TCC-SUP [6] = assay: Cytotoxicity of compound in dark was determined at 5 uM in TCC-SUP transitional bladder cancer cells; No statistically significant cytotoxicity
TCC-SUP [7] = assay: Cytotoxicity of compound was determined from treated to that of control on the proliferation of TCC-SUP cells at 5 uM; how it was run: as §1
TCC-SUP [8] = assay: Cytocidal of compound was determined from 10 uM in TCC-SUP cells incubated for 144 hr; how it was run: as §1
TCC-SUP [9] = assay: Cytotoxicity of compound was determined from treated to that of control on the proliferation of TCC-SUP cells at 1 uM; how it was run: as §1

Compound: COCCOCCOc1ccc(-c2c3nc(c(-c4ccc(OCCOCCOC)cc4)c4ccc([nH]4)c(-c4ccc(OC(C(=O)O)C(=O)O)cc4)c4nc(c(-c5ccc(OCCOCCOC)cc5)c5ccc2[nH]5)C=C4)C=C3)cc1
- Cytotoxicity (TCC-SUP [1]): No effect
- Cytotoxicity (TCC-SUP [2]): Marked light-induced toxicity
- T/C corr (TCC-SUP [3]): 37%

Compound: COCCOCCOCCOCCOCCOCCOCCOCCOCCOCCOCCOCCOCCOCCOCCOCCOCCOc1ccc(-c2c3nc(c(-c4ccc(OCCOCCOCCOCCOCCOCCOCCOCCOCCOCCOCCOCCOCCOCCOCCOCCOCCOC)cc4)c4ccc([nH]4)c(-c4ccc(OC(C(=O)O)C(=O)O)cc4)c4nc(c(-c5ccc(OCCOCCOCCOCCOCCOCCOCCOCCOCCOCCOCCOCCOCCOCCOCCOCCOCCOC)cc5)c5ccc2[nH]5)C=C4)C=C3)cc1
- Cytotoxicity (TCC-SUP [4]): No effect

Compound: COCCOCCOCCOc1ccc(-c2c3nc(c(-c4ccc(OCCOCCOCCOC)cc4)c4ccc([nH]4)c(-c4ccc(OC(C(=O)O)C(=O)O)cc4)c4nc(c(-c5ccc(OCCOCCOCCOC)cc5)c5ccc2[nH]5)C=C4)C=C3)cc1
- Cytotoxicity (TCC-SUP [5]): Marked light-induced toxicity
- T/C corr (TCC-SUP [3]): 37%
- Cytotoxicity (TCC-SUP [6]): No effect

Compound: Diammine[2-(4-{10,15,20-tris[4-(1,4,7,10-tetraoxaundecyl)phenyl]porphyrin-5-yl}phenoxy)malonato]platinum-(II)
- T/C corr (TCC-SUP [7]): 2.8%
- Cytocidal effect (TCC-SUP [8]): 17.1%
- T/C corr (TCC-SUP [9]): 26.2%
